Legend:
Canis familiaris [1] = experiment: Evaluated against tetragastrin stimulated gastric acid secretion in conscious Hiedenhain-pouch dogs at a dose of 0.32 mg/kg, po; type: functional; details: Canis lupus familiaris, Stomach
Summary of the method: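 Beagle Heidenhain-pouch dogs, 8–13 kg, oral dosing. Acid concentration titrated to pH 7 with 0.1 N NaOH; total acid output is volume × concentration. Change is relative to predosing output. ED50 by probit from three or four doses, three or four dogs per dose.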

[2] = target: Histamine H2 receptor (Cavia porcellus) (UniProt P47747); experiment: H2 receptor antagonistic activity against histamine stimulated chronotropic response in isolated guinea pig right atrium at 1x10E-6 g/mL.; type: functional, tissue-based; details: Cardiac atrium
Histamine H2 receptor (Cavia porcellus), sequence (P47747 whole entry): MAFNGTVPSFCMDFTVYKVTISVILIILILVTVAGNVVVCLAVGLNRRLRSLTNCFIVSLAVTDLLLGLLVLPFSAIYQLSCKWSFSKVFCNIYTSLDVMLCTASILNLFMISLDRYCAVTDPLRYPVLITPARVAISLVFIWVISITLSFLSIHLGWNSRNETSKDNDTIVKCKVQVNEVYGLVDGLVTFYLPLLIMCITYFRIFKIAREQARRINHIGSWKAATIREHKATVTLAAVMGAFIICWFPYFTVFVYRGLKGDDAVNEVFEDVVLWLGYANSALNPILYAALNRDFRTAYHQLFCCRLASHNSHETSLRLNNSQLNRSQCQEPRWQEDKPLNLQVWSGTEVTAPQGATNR
Summary of the method: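 Guinea pig atrial strip under 0.3–0.6 g tension in Tyrode solution, 30 °C, gassed with 95% O2-5% CO2. Beating rate recorded. Histamine HCl 1 × 10-6 g/mL given; after washout, test compound added (single-concentration screen 1 × 10-6 g/mL) and histamine response compared before and 30 min after dosing. IC50 from three doses by probit analysis, three atria per dose.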

Rattus norvegicus [3] = experiment: Inhibition of histamine stimulated gastric acid secretion in lumen perfused anaesthetized rats after 1 mg/kg intravenous dose; type: functional; details: Stomach
Summary of the method: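 Male SD rats (~250 g), fasted 24 h, urethane 1.25 g/kg ip. Stomach lumen perfused with saline; perfusate titrated with 25 mM NaOH. Histamine infused iv at 3 mg/kg/h. At plateau, compound given iv at 1 mg/kg. Result expressed as maximal inhibition of acid output; n = 2.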

Rattus norvegicus [4] = experiment: Evaluated against aspirin induced gastric lesions in rats after peroral dose of 100 mg/kg; type: functional; details: Stomach, route oral
Summary of the method: (§1)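 Male SD rats (~200 g), fasted 24 h. Test compound given orally in 0.1% MC, then aspirin 200 mg/kg in 0.2 N HCl/0.1% MC (10 mL/kg) orally 30 min later. Rats killed 1 h after aspirin. Ulcer index is the summed lesion length (mm); % inhibition is relative to controls. Seven rats per group for screening; ED50 by probit from three doses, ten rats per dose.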

Rattus norvegicus [5] = experiment: Inhibition of aspirin induced gastric lesions in rats after peroral dose of 32 mg/kg; type: functional; details: Stomach, route oral; summary of the method: as §1
Canis familiaris [6] = species: Canis familiaris; experiment: animal or person; details: Canis lupus familiaris, Stomach, po, read-out: Inhibition

Structure (SMILES) | inhibition in vivo at 0.32 mg/kg (Canis familiaris [1]) | inhibition [2] | inhibition in vivo at 1 mg/kg (Rattus norvegicus [3]) | inhibition in vivo at 100 mg/kg (Rattus norvegicus [4]) | inhibition in vivo at 32 mg/kg (Rattus norvegicus [5]) | inhibition in vivo at 22 mg/kg (Canis familiaris [6])
CC(=O)OCC(=O)NCCCOc1cccc(CN2CCCCC2)c1 [ROXATIDINE ACETATE] | 58% | 76% | 84% | 31% | – | –
CN/C(=N\CCSCc1nc[nH]c1C)NC#N [CIMETIDINE] | – | 43% | 53% | – | 33% | 22%
